Published values of several laboratories.
Each line is one published result; the experiments were not run side by side. Converted amounts (≈) assume the structure as drawn.

Cl.NCCc1ccccc1Oc1ccc(-c2noc(-c3ccc(O)cc3)n2)cc1 — MIC (Clostridioides difficile; microbial growth, broth dilution; 48 h): 8 µg/mL
COc1c(N2C[C@@H]3CCCN[C@@H]3C2)c(F)cc2c(=O)c(C(=O)O)cn(C3CC3)c12 — MIC90 (Aliivibrio fischeri; microbial growth): 0.06 µg/mL (≈ 0.149 µM)
Cc1ccc(C)n1-c1ccc(-c2n[nH]c(=S)[nH]2)cc1 — MIC (Saccharomyces cerevisiae; microbial growth, broth dilution; ATCC9763): > 500 µg/mL
O=C(O)CNc1ccc(-c2nc(-c3ccc(Oc4ccccc4)cc3)no2)cc1 — MIC (Clostridioides difficile; microbial growth, broth dilution; 48 h): 13 µg/mL (≈ 33.6 µM)
O=C(Nc1cc(F)c(F)c(F)c1)c1ccc(F)c(S(=O)(=O)NCc2ccc(B(O)O)cc2)c1 — EC50 (Hepatitis B virus; viral replication, inhibitor, qPCR; HePAD38; 6 days): 380 nM
O=C(N/N=C/c1ccc([N+](=O)[O-])o1)c1ccc(O)cc1 — MIC90 (Aliivibrio fischeri; microbial growth): 7.8 µg/mL (≈ 28.3 µM)
Nc1ccn([C@@H]2CS[C@H](CO)O2)c(=O)n1 — IC50 (Hepatitis B virus; viral replication, qPCR; HepG2.2.15; 6 days): 7370 nM
O=C(O)CCc1ccccc1Oc1ccc(-c2noc(-c3ccc(O)cc3)n2)cc1 — MIC (Clostridioides difficile; microbial growth, broth dilution; 48 h): 4 µg/mL (≈ 9.94 µM)
CC1(C)OB(c2ccc(CNS(=O)(=O)c3cc(C(=O)Nc4cc(F)c(F)c(F)c4)ccc3F)cc2)OC1(C)C — EC50 (Hepatitis B virus; viral replication, inhibitor, qPCR; HePAD38; 6 days): 490 nM
Cc1ccc(C)n1-c1ccc(-c2nnc(-c3ccccc3[N+](=O)[O-])[nH]2)cc1 — MIC (Saccharomyces cerevisiae; microbial growth, broth dilution; ATCC9763): 31.2 µg/mL (≈ 87 µM)
